What was measured:
[1] = tested on: Canis familiaris; assay: Bronchodilator activity in dog assessed as time of inhibition of carbachol or histamine-induced bronchoconstriction at 10 to 20 mg/kg, iv relative to control; assay type: functional, Canis lupus familiaris; details: dose mg/kg 10-20
Method in brief: (§1)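 Dog with airway cannulated through a nonbreathing valve. Bronchoconstriction induced by iv carbachol (2–4 µg/kg) or histamine diphosphate (20–50 µg/kg); airway pressure recorded by pressure transducer. Each compound tested against both agonists in different animals, and results were combined and averaged. Bronchodilation = % inhibition of control constriction; degree scored as +, ++, +++ (20-45, 45-70, >70%) from higher dose, ≥3 dogs/dose; duration in h.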

[2] = tested on: Canis familiaris; assay: Bronchodilator activity in dog assessed as degree of inhibition of carbachol or histamine-induced bronchoconstriction at 10 to 20 mg/kg, iv relative to control; assay type: functional, Canis lupus familiaris; details: dose mg/kg 10-20; method in brief: as §1
[3] = tested on: Canis familiaris; assay: Cardiotoxicity in spontaneously respiring dog assessed as time of increase in heart rate at 10 to 20 mg/kg, iv relative to control; assay type: toxicity, organism-based, Canis lupus familiaris; design: dose 10-20 mg/kg, route intravenous; details: in vivo
Method in brief: (§2)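 Anesthetized, spontaneously respiring dogs. Heart rate monitored by lead II EKG; blood pressure from right femoral artery by pressure transducer. Rise in heart rate (beats/min) scored ±=5-15, +=20-40, ++=40-60, +++=>60, n>4/dose; duration of the rise in h. Drug stocks freshly made in distilled water, diluted in physiological saline, kept on ice.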

[4] = tested on: Canis familiaris; assay: Cardiotoxicity in spontaneously respiring dog assessed as degree of increase in heart rate at 10 to 20 mg/kg, iv relative to control; assay type: toxicity, organism-based, Canis lupus familiaris; design: dose 10-20 mg/kg, route intravenous; details: in vivo; method in brief: as §2
[5] = tested on: Canis familiaris; assay: Cardiotoxicity in spontaneously respiring dog assessed as time of increase in heart rate at 5 to 20 mg/kg, iv relative to control; assay type: toxicity, organism-based, Canis lupus familiaris; design: dose 5-20 mg/kg, route intravenous; details: in vivo; method in brief: as §2
[6] = tested on: Canis familiaris; assay: Bronchodilator activity in dog assessed as degree of inhibition of carbachol or histamine-induced bronchoconstriction at 5 to 20 mg/kg, iv relative to control; assay type: functional, Canis lupus familiaris; details: dose mg/kg 5-20; method in brief: as §1
[7] = tested on: Canis familiaris; assay: Bronchodilator activity in dog assessed as time of inhibition of carbachol or histamine-induced bronchoconstriction at 5 to 20 mg/kg, iv relative to control; assay type: functional, Canis lupus familiaris; details: dose mg/kg 5-20; method in brief: as §1
[8] = tested on: Canis familiaris; assay: Cardiotoxicity in spontaneously respiring dog assessed as degree of increase in heart rate at 5 to 20 mg/kg, iv relative to control; assay type: toxicity, organism-based, Canis lupus familiaris; design: dose 5-20 mg/kg, route intravenous; details: in vivo; method in brief: as §2
[9] = tested on: Canis familiaris; assay: Bronchodilator activity in dog assessed as degree of inhibition of carbachol or histamine-induced bronchoconstriction at 5 mg/kg, iv relative to control; assay type: functional; details: Canis lupus familiaris
Method in brief: (§3)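 Anesthetized dogs, trachea cannulated with a nonbreathing valve. Bronchoconstriction induced by iv carbachol (2–4 μg/kg) or histamine diphosphate (20–50 μg/kg) in separate animals, and airway pressure recorded by transducer. Drug stocks were made fresh in distilled water, diluted in saline and kept on ice. Read-out was percent inhibition of control constriction, averaged over at least three dogs per dose at the higher dose. Carbachol and histamine data were combined.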

[10] = tested on: Canis familiaris; assay: Bronchodilator activity in dog assessed as time of inhibition of carbachol or histamine-induced bronchoconstriction at 5 mg/kg, iv relative to control; assay type: functional, Canis lupus familiaris
Method in brief: (§4)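 Anesthetized dogs with an airway cannula and a nonbreathing valve. Bronchoconstriction was induced by iv carbachol (2–4 μg/kg) or histamine diphosphate (20–50 μg/kg) and read as change in airway pressure by transducer. Each compound was tested against both agonists in different dogs, and the results were combined and averaged. Effect is % inhibition of control constriction, with at least three dogs per dose. Drugs were dissolved fresh in distilled water, diluted in saline and kept on ice.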

[11] = tested on: Canis familiaris; assay: Bronchodilator activity in dog assessed as degree of inhibition of carbachol or histamine-induced bronchoconstriction at 5 to 10 mg/kg, iv relative to control; assay type: functional, Canis lupus familiaris; details: dose mg/kg 5-10; method in brief: as §3
[12] = tested on: Canis familiaris; assay: Cardiotoxicity in spontaneously respiring dog assessed as time of increase in heart rate at 5 to 10 mg/kg, iv relative to control; assay type: toxicity, organism-based, Canis lupus familiaris; design: dose 5-10 mg/kg, route intravenous; details: in vivo
Method in brief: (§5)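 Anesthetized, spontaneously respiring dogs. Heart rate was taken from a lead II EKG, and blood pressure from the right femoral artery by transducer. The increase in heart rate (beats/min) was scored on a graded scale with more than 4 dogs per dose, and its duration was recorded. Drugs were dissolved fresh in distilled water, diluted in physiological saline and kept on ice.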

[13] = tested on: Canis familiaris; assay: Cardiotoxicity in spontaneously respiring dog assessed as degree of increase in heart rate at 5 to 10 mg/kg, iv relative to control; assay type: toxicity, organism-based, Canis lupus familiaris; design: dose 5-10 mg/kg, route intravenous; details: in vivo; method in brief: as §5
[14] = tested on: Canis familiaris; assay: Bronchodilator activity in dog assessed as degree of inhibition of carbachol or histamine-induced bronchoconstriction at 440 to 880 mg/kg, it relative to control; assay type: functional, Canis lupus familiaris; details: dose mg/kg 440-880; route endotracheal; method in brief: as §3
[15] = tested on: Canis familiaris; assay: Bronchodilator activity in dog assessed as time of inhibition of carbachol or histamine-induced bronchoconstriction at 5 to 10 mg/kg, iv relative to control; assay type: functional, Canis lupus familiaris; details: dose mg/kg 5-10; method in brief: as §4
[16] = tested on: Canis familiaris; assay: Bronchodilator activity in dog assessed as time of inhibition of carbachol or histamine-induced bronchoconstriction at 440 to 880 mg/kg, it relative to control; assay type: functional, Canis lupus familiaris; details: dose mg/kg 440-880; route endotracheal; method in brief: as §4
[17] = tested on: Canis familiaris; assay: Bronchodilator activity in dog assessed as time of inhibition of carbachol or histamine-induced bronchoconstriction at 50 to 100 mg/kg, iv relative to control; assay type: functional, Canis lupus familiaris; details: dose mg/kg 50-100; method in brief: as §4
[18] = tested on: Canis familiaris; assay: Cardiotoxicity in spontaneously respiring dog assessed as time of increase in heart rate at 50 to 100 mg/kg, iv relative to control; assay type: toxicity, organism-based, Canis lupus familiaris; design: dose 50-100 mg/kg, route intravenous; details: in vivo
Method in brief: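 Anesthetized, spontaneously respiring dogs. Heart rate monitored by lead II EKG, with blood pressure taken from the right femoral artery by pressure transducer and recorded on a polygraph. Drug stocks made fresh in distilled water, diluted in physiological saline and kept on ice. Dosing was iv, id or it as listed. The duration of the heart-rate increase was recorded in h, with more than 4 dogs per dose.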

[19] = tested on: Canis familiaris; assay: Bronchodilator activity in dog assessed as degree of inhibition of carbachol or histamine-induced bronchoconstriction at 50 to 100 mg/kg, iv relative to control; assay type: functional, Canis lupus familiaris; details: dose mg/kg 50-100; method in brief: as §3
[20] = tested on: Canis familiaris; assay: Cardiotoxicity in spontaneously respiring dog assessed as degree of increase in heart rate at 50 to 100 mg/kg, iv relative to control; assay type: toxicity, organism-based, Canis lupus familiaris; design: dose 50-100 mg/kg, route intravenous; details: in vivo; method in brief: as §5
[21] = tested on: Canis familiaris; assay: Bronchodilator activity in dog assessed as degree of inhibition of carbachol or histamine-induced bronchoconstriction at 400 to 800 mg/kg, it relative to control; assay type: functional, Canis lupus familiaris; details: dose mg/kg 400-800; route endotracheal; method in brief: as §3
[22] = tested on: Canis familiaris; assay: Cardiotoxicity in spontaneously respiring dog assessed as degree of increase in heart rate at 400 to 800 mg/kg, it relative to control; assay type: toxicity, organism-based, Canis lupus familiaris; design: dose 400-800 mg/kg, route endotracheal; details: in vivo, inhaled_or_intranasal; method in brief: as §5
[23] = tested on: Canis familiaris; assay: Cardiotoxicity in spontaneously respiring dog assessed as time of increase in heart rate at 400 to 800 mg/kg, it relative to control; assay type: toxicity, organism-based, Canis lupus familiaris; design: dose 400-800 mg/kg, route endotracheal; details: in vivo, inhaled_or_intranasal; method in brief: as §5
[24] = tested on: Canis familiaris; assay: Bronchodilator activity in dog assessed as time of inhibition of carbachol or histamine-induced bronchoconstriction at 400 to 800 mg/kg, it relative to control; assay type: functional, Canis lupus familiaris; details: dose mg/kg 400-800; route endotracheal
Method in brief: (§6)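 Dog airway model: anesthetized, cannulated via a nonbreathing valve, with airway pressure changes recorded after iv carbachol (2–4 μg/kg) or histamine diphosphate (20–50 μg/kg) challenge, each agonist in different animals. Compounds were given iv, intraduodenally or intratracheally from fresh aqueous stocks diluted in saline. Duration (h) of inhibition of induced bronchoconstriction was followed, and the two agonist datasets were pooled.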

[25] = tested on: Canis familiaris; assay: Bronchodilator activity in dog assessed as time of inhibition of carbachol or histamine-induced bronchoconstriction at 380 mg/kg, it relative to control; assay type: functional, Canis lupus familiaris; details: route endotracheal; method in brief: as §6
[26] = tested on: Canis familiaris; assay: Bronchodilator activity in dog assessed as time of inhibition of carbachol or histamine-induced bronchoconstriction at 200 to 400 mg/kg, id relative to control; assay type: functional, Canis lupus familiaris; details: dose mg/kg 200-400; route intraduodenal; method in brief: as §6
[27] = tested on: Canis familiaris; assay: Cardiotoxicity in spontaneously respiring dog assessed as time of increase in heart rate at 4 to 8 mg/kg, iv relative to control; assay type: toxicity, organism-based, Canis lupus familiaris; design: dose 4-8 mg/kg, route intravenous; details: in vivo; method in brief: as §5
[28] = tested on: Canis familiaris; assay: Bronchodilator activity in dog assessed as degree of inhibition of carbachol or histamine-induced bronchoconstriction at 200 to 400 mg/kg, id relative to control; assay type: functional, Canis lupus familiaris; details: dose mg/kg 200-400; route intraduodenal; method in brief: as §3
[29] = tested on: Canis familiaris; assay: Cardiotoxicity in spontaneously respiring dog assessed as degree of increase in heart rate at 4 to 8 mg/kg, iv relative to control; assay type: toxicity, organism-based, Canis lupus familiaris; design: dose 4-8 mg/kg, route intravenous; details: in vivo; method in brief: as §5
[30] = tested on: Canis familiaris; assay: Bronchodilator activity in dog assessed as time of inhibition of carbachol or histamine-induced bronchoconstriction at 4 to 8 mg/kg, iv relative to control; assay type: functional, Canis lupus familiaris; details: dose mg/kg 4-8; method in brief: as §6
[31] = tested on: Canis familiaris; assay: Bronchodilator activity in dog assessed as degree of inhibition of carbachol or histamine-induced bronchoconstriction at 380 mg/kg, it relative to control; assay type: functional; details: Canis lupus familiaris, route endotracheal; method in brief: as §3
[32] = tested on: Canis familiaris; assay: Bronchodilator activity in dog assessed as degree of inhibition of carbachol or histamine-induced bronchoconstriction at 4 to 8 mg/kg, iv relative to control; assay type: functional, Canis lupus familiaris; details: dose mg/kg 4-8; method in brief: as §3

In the case of CC(C)(C)NC[C@H](O)c1ccc(OC(=O)C(C)(C)C)c(O)c1.CS(=O)(=O)O, the Time [1] is reported as under 2 h, the “inhibition (INH)” value [2] is reported as 45% and the Time [3] is reported as under 0.5 h. The Activity [4] was 40%.

In the case of CC(C)CC(=O)Oc1ccc([C@@H](O)CNC(C)(C)C)cc1O.CS(=O)(=O)O, the Time [5] is reported as under 1 h, the “inhibition (INH)” value [6] is reported as 45% and the Time [7] is reported as under 2 h. For the same compound, the Activity [8] was 40%.

CC(C)(C)CC(=O)Oc1ccc([C@@H](O)CNC(C)(C)C)cc1O.CS(=O)(=O)O was tested, and the inhibition in vivo at 5 mg/kg [9] was 45% and the Time [10] was over 3 h.

In the case of CS(=O)(=O)O.Cc1ccc(C(=O)Oc2ccc([C@@H](O)CNC(C)(C)C)cc2O)cc1, the “inhibition (INH)” value [11] is reported as 45%, the Time [12] is reported as under 0.5 h and the Activity [13] is reported as 40 beats/min. For the same compound, the “inhibition (INH)” value [14] was 45%, the Time [15] was over 3 h and the Time [16] was under 2 h.

With CS(=O)(=O)O.Cc1cccc(C(=O)Oc2ccc([C@@H](O)CNC(C)(C)C)cc2O)c1 the Time [17] was under 2 h, the Time [18] was under 0.5 h and the “inhibition (INH)” value [19] was over 70%. The “inhibition (INH)” value [14] was over 70%, the Activity [20] was 40 beats/min and the Time [16] was under 2 h.

In the case of COc1ccc(C(=O)Oc2ccc([C@@H](O)CNC(C)(C)C)cc2O)cc1.Cl, the “inhibition (INH)” value [21] is reported as 45%, the Activity [22] is reported as 20% and the Time [23] is reported as under 0.5 h. It also gave a Time [24] of under 2 h.

In the case of CCCC(=O)Oc1ccc([C@@H](O)CNC(C)(C)C)cc1OC(=O)CCC.Cl, the Time [25] is reported as under 2 h, the Time [26] is reported as over 3 h and the Time [27] is reported as under 1 h. For the same compound, the “inhibition (INH)” value [28] was over 70%, the Activity [29] was 20 beats/min and the Time [30] was under 2 h. For the same compound, the inhibition in vivo at 380 mg/kg [31] was over 70% and the “inhibition (INH)” value [32] was over 70%.

Reference: ChEMBL document CHEMBL3272249, “Esters of N-tert-butylarterenol. Long-acting new bronchodilators with reduced cardiac effects” (J Med Chem, 1976)
